Data set [1] deals with T1, Serine/threonine-protein kinase 3 (Homo sapiens, UniProt Q13188).
T1 sequence (Q13188 whole entry): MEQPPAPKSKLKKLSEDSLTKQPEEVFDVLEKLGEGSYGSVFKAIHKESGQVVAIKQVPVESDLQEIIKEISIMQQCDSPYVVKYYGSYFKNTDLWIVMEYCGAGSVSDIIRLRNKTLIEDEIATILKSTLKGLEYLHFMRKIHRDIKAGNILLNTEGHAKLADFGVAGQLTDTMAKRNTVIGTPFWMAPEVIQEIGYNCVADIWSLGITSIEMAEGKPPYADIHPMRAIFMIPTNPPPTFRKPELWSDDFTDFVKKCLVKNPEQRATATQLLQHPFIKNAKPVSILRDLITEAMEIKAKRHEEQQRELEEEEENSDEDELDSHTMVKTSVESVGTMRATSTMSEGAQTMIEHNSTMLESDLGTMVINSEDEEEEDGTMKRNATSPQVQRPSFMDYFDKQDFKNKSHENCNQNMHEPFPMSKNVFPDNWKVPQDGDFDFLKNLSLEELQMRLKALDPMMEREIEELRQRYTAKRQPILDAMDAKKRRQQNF
Nature of the data set: Inhibition of recombinant His-tagged full-length MST2 (unknown origin) expressing in Escherichia coli assessed as MOB1a phosphorylation level incubated for 30 min in the presence of 30 uM ATP by immunoblot analysis. (In general: A western blot detects proteins with antibodies after separation by electrophoresis.)

The subject of data set [2] is Tyrosine-protein kinase ABL1 (Homo sapiens), P00519 [F317L]. Nature of the data set: Inhibition of ABL1 F317L mutant (unknown origin) assessed as remaining activity at 1 uM by Kinome scan method relative to control. The procedure, abridged:
(§1)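 Active-site-dependent competition-binding (KINOMEscan) panel of 468 kinases, test compound at 1 μM (from a 10 mM DMSO stock). Read-out is ctrl% = (test signal − positive control signal)/(negative control signal − positive control signal) × 100. DMSO is the negative control (100%) and a control compound is the positive control (0%). Lower ctrl% means tighter binding.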

For data set [3], the system named is Tyrosine-protein kinase ABL1 (Homo sapiens), P00519 [H396P]. Nature of the data set: Inhibition of phosphorylated ABL1 H396P mutant (unknown origin) assessed as remaining activity at 1 uM by Kinome scan method relative to control.
Data set [4] has as its system Tyrosine-protein kinase ABL1 (Homo sapiens), P00519 [Y253F]. Put plainly: Inhibition of phosphorylated ABL1 Y253F mutant (unknown origin) assessed as remaining activity at 1 uM by Kinome scan method relative to control.
For data set [5], the target named is ALK tyrosine kinase receptor (Homo sapiens) (UniProt Q9UM73). Nature of the data set: Inhibition of ALK (unknown origin) assessed as remaining activity at 1 uM by Kinome scan method relative to control. The procedure, abridged:
as §1

Data set [6] deals with Casein kinase I isoform epsilon (Homo sapiens) (UniProt P49674). Put plainly: Inhibition of CSNK1E (unknown origin) assessed as remaining activity at 1 uM by Kinome scan method relative to control. Put shortly:
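Active-site-dependent competition-binding profiling (KINOMEscan) at 1 μM against a 468-kinase panel; compound supplied from a 10 mM DMSO stock. Read-out is ctrl% = (test signal − positive control signal)/(negative control signal − positive control signal) × 100. DMSO is the negative control (100%) and a control compound the positive control (0%). Lower ctrl% means tighter binding.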

For data set [7], the system named is Epidermal growth factor receptor (Homo sapiens), P00533 [L858R]. Put plainly: Inhibition of EGFR L858R mutant (unknown origin) assessed as remaining activity at 1 uM by Kinome scan method relative to control.
Data set [8] concerns Epidermal growth factor receptor (Homo sapiens), P00533 [L858R,T790M]. Nature of the data set: Inhibition of EGFR L858R/T790M mutant (unknown origin) assessed as remaining activity at 1 uM by Kinome scan method relative to control.
The test system of data set [9] is Receptor-type tyrosine-protein kinase FLT3 (Homo sapiens), P36888 [N841I]. Nature of the data set: Inhibition of FLT3 N841I mutant (unknown origin) assessed as remaining activity at 1 uM by Kinome scan method relative to control.
For data set [10], the target named is Insulin receptor-related protein (Homo sapiens) (UniProt P14616). Nature of the data set: Inhibition of INSRR (unknown origin) assessed as remaining activity at 1 uM by Kinome scan method relative to control.
The test system of data set [11] is Mast/stem cell growth factor receptor Kit (Homo sapiens), P10721 [A829P]. Put plainly: Inhibition of KIT A829P mutant (unknown origin) assessed as remaining activity at 1 uM by Kinome scan method relative to control.
Mast/stem cell growth factor receptor Kit (Homo sapiens), P10721 [A829P], sequence (P10721 whole entry A829P): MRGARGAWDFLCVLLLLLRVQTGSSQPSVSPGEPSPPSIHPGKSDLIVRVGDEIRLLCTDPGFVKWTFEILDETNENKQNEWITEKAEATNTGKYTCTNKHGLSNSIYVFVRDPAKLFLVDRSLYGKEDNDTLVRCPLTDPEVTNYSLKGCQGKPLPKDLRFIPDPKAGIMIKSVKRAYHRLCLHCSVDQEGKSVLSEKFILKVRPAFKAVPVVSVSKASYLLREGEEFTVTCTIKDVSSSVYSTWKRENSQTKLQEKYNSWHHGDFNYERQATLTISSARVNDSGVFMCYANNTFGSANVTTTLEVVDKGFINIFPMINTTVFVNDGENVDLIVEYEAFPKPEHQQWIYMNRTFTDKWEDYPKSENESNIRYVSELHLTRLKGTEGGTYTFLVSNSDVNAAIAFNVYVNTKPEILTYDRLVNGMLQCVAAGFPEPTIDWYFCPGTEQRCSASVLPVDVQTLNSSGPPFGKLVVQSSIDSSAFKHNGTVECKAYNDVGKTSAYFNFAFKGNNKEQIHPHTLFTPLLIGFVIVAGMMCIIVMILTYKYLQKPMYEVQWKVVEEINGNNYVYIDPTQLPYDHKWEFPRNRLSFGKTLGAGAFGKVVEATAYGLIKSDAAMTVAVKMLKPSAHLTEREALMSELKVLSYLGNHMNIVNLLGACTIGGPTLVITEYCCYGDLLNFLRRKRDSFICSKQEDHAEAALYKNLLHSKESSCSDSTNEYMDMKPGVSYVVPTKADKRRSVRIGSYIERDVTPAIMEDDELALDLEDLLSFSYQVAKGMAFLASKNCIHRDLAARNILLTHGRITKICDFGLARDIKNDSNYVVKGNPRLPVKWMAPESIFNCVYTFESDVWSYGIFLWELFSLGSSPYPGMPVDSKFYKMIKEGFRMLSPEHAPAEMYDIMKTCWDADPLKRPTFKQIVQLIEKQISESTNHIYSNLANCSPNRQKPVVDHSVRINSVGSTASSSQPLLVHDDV
For data set [12], the target named is Mast/stem cell growth factor receptor Kit (Homo sapiens) (UniProt P10721). Put plainly: Inhibition of KIT-autoinhibited (unknown origin) assessed as remaining activity at 1 uM by Kinome scan method relative to control.
Mast/stem cell growth factor receptor Kit (Homo sapiens), sequence (P10721 whole entry): as the sequence (P10721 whole entry A829P) above, with P829A counted along it
For data set [13], the target named is 3-phosphoinositide-dependent protein kinase 1 (Homo sapiens) (UniProt O15530). Put plainly: Inhibition of PDPK1 (unknown origin) assessed as remaining activity at 1 uM by Kinome scan method relative to control.
For data set [14], the target named is 1-phosphatidylinositol 3-phosphate 5-kinase (Homo sapiens) (UniProt Q9Y2I7). Put plainly: Inhibition of PIKFYVE (unknown origin) assessed as remaining activity at 1 uM by Kinome scan method relative to control.
For data set [15], the target named is Serine/threonine-protein kinase 35 (Homo sapiens) (UniProt Q8TDR2). Put plainly: Inhibition of STK35 (unknown origin) assessed as remaining activity at 1 uM by Kinome scan method relative to control.
Serine/threonine-protein kinase 35 (Homo sapiens), sequence (Q8TDR2 whole entry): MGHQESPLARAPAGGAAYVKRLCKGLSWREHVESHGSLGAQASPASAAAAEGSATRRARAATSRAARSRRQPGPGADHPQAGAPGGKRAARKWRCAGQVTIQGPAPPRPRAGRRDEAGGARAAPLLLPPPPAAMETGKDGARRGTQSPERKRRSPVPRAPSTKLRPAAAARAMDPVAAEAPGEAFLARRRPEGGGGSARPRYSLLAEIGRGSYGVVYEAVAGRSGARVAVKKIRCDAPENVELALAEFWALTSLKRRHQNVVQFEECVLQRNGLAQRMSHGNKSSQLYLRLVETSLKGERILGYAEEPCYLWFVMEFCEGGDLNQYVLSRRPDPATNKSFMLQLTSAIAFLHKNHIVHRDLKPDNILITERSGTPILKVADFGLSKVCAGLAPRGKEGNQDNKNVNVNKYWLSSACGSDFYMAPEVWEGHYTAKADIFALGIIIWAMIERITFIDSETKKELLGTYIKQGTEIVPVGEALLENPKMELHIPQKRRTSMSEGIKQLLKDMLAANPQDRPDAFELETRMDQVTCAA
In data set [16] the target is Aurora kinase A (Homo sapiens, UniProt O14965). Nature of the data set: Binding affinity to AURKA (unknown origin) assessed as dissociation constant.
Data set [17] has as its target Tyrosine-protein kinase JAK1 (Homo sapiens, UniProt P23458). Put plainly: Binding affinity to JAK1 JH2domain-pseudokinase (unknown origin) assessed as dissociation constant.
Data set [18] in a line: Inhibition of recombinant His-tagged full-length MST1 D109A mutant (unknown origin) expressing in Escherichia coli assessed as MOB1 phosphorylation level incubated for 15 min by immunoblot analysis. Also on record: species or system Homo sapiens.
Data set [19] can be described thus: MRT (0 to infinity) in male Sprague-Dawley rat at 10 mg/kg, po measured for 24 hrs by LC-MS/MS analysis. Type of data set: ADME, organism-based. Conditions: in vivo.
Data set [20] can be described thus: Acute toxicity in wild-type mouse assessed as bromodeoxyuridine positive cells at 1 mg/kg,ip administrated daily for 2 months and after 2 weeks drug withdrawal by H and E staining based immunohistochemical analysis. The note with it: in vivo, 1460 h. The class given is organism-based. The procedure, abridged: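 Wild-type mice dosed 1 mg/kg i.p. daily for 2 months (vehicle 0.1% citric acid aqueous solution with 20% Kolliphor HS 15), or dosed and then withdrawn 2 weeks. Liver sections given H&E and IHC for CK19 and BrdU; positive cells counted, n = 3; means ± SD, Student's t test.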

Data set [21] deals with Mus musculus. Put plainly: Protection against duct ligation-induced mouse assessed as low level in collagen deposition at 1 mg/kg, ip administration daily for 10 days by Sirius Red staining. The note with it: Liver, time 10.0 day. The class given is functional, organism-based.

Activity calls are given as the source filed them. The rule behind the calls is not given here.

Casein kinase I isoform epsilon (Homo sapiens), sequence (P49674 whole entry, looked up, canonical isoform): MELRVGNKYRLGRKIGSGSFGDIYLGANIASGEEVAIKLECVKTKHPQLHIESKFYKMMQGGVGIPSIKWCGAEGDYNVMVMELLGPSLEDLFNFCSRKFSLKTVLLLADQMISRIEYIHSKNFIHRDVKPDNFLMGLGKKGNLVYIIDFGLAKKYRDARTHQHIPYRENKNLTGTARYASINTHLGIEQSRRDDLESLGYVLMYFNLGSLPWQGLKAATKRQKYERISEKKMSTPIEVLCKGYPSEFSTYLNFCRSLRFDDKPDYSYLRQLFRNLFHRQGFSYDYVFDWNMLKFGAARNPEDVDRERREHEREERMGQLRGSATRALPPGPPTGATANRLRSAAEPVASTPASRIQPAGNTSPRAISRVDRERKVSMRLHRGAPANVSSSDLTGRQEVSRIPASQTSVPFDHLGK
ALK tyrosine kinase receptor (Homo sapiens), sequence (Q9UM73 19-1620 limits assumed): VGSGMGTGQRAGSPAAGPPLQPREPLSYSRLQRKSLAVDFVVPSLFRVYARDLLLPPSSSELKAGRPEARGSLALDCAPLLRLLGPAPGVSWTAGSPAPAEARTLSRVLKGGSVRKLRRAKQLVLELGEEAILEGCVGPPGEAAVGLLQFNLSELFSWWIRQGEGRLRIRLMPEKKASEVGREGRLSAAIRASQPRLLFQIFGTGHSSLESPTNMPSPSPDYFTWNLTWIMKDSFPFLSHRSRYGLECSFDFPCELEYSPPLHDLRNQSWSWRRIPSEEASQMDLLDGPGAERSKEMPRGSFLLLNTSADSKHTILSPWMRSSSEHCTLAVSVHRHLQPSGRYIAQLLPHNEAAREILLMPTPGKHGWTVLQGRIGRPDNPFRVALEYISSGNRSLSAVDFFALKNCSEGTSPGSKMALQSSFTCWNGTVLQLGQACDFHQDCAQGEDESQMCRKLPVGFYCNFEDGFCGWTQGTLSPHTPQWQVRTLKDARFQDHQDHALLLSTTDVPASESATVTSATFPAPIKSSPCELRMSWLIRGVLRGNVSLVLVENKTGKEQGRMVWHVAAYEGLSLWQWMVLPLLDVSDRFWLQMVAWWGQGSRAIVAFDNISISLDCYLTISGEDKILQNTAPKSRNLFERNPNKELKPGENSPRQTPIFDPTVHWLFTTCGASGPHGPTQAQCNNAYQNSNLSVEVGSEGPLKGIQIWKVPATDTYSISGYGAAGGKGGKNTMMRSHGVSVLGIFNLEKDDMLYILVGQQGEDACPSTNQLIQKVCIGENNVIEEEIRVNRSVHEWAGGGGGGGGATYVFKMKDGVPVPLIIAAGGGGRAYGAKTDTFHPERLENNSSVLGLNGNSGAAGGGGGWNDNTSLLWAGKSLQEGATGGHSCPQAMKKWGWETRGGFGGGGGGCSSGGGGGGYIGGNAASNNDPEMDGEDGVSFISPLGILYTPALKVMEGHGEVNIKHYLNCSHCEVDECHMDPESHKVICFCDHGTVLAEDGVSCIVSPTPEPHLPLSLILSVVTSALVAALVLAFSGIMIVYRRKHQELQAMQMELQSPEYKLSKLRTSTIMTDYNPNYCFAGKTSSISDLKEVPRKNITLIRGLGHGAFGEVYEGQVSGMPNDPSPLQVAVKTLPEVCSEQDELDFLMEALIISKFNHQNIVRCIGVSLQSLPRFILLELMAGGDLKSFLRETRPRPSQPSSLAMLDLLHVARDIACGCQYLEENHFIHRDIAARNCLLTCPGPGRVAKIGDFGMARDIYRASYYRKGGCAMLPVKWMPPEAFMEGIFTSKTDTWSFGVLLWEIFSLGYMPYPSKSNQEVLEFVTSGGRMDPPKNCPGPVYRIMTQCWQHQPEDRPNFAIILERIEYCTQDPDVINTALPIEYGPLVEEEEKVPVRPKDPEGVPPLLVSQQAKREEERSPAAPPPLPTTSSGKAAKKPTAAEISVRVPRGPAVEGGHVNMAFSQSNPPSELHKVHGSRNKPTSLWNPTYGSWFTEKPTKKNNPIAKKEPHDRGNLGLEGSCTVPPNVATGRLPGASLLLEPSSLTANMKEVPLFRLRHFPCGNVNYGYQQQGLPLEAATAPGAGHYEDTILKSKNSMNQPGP
Tyrosine-protein kinase JAK1, sequence (P23458 whole entry): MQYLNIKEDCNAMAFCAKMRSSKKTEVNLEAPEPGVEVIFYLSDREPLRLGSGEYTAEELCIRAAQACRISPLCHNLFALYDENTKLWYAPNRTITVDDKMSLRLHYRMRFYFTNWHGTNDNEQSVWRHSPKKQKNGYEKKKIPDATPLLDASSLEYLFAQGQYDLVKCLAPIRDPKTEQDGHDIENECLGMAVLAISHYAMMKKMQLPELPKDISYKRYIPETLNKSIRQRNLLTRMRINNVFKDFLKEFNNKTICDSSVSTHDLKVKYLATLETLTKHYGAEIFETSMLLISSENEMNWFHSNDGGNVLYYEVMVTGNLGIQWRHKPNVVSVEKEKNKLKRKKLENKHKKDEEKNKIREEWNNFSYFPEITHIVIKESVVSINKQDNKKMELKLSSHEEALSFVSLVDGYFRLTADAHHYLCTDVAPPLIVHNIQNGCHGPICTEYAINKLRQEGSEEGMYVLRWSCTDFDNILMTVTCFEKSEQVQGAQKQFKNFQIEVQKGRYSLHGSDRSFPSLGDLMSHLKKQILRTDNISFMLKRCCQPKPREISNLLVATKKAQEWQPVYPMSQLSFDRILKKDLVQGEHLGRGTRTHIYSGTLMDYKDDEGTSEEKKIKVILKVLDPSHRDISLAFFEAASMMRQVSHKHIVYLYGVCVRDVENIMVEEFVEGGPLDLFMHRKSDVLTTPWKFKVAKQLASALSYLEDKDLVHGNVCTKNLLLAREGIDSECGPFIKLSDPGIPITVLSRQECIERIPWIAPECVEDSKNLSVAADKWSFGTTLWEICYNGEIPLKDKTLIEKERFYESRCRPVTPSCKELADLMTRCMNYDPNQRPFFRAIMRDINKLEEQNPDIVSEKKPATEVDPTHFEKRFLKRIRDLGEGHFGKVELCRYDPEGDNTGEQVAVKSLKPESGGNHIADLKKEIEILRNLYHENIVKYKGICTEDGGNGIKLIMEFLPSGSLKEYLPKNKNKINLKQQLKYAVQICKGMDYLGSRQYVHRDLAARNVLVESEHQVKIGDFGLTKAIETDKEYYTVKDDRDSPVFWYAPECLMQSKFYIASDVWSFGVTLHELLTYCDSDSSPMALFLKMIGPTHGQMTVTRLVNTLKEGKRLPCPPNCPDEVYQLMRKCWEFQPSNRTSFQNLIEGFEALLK

Consider `CN1C(=O)c2sccc2N(C)c2nc(Nc3ccc(S(N)(=O)=O)cc3)ncc21`, for which the results for the IC50 in [1] and in [18] were 177 nM and 753 nM, respectively. Moreover, the Activity in data set [2] came to 32%; in data set [3], 14%; in data set [4], 15%; in data set [5] it was 94%; in data set [6], 92%; in data set [7] it was 100%. For the same molecule, the Activity stood at 77% in [8]; 39% in [9]; 100% in data set [10]; 91% in data set [11]; 100% in data set [12]; 100% in data set [13]. For the same molecule, the Activity is 64% in data set [14], 100% in [15] and “Non-Toxic” in [20]. The Kd (usually the free concentration of one partner at which half of the binding sites on the other are occupied at equilibrium, for simple one-to-one binding) in [16] stood at 13 nM; in [17], 22 nM. For the same molecule, the MRT inf (usually a mean duration of stay, worked out from the concentration-time curve) in data set [19] stood at 7.34 h. Further, in [21], the outcome was Active.

Source of the values: ChEMBL document CHEMBL5705905, “Pharmacological targeting of kinases MST1 and MST2 augments tissue repair and regeneration” (Sci Transl Med, 2016).
